Broadly, the inhibition is the relative decrease from the control value, in per cent.

SMILES strings stand for the structures. About 2,000 (0.61%) of roughly 330,000 compounds were called active. The full list was thinned out, with actives kept by preference. Values without a mark were called inactive.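 Rule for the calls: active = inhibition above that plate's mean sample inhibition plus 3 SD (cut at about 26% in these data); inactive = the rest.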

The experiment can be described thus: nonselective Gq signaling inhibition in CHO cells – cell-based, fluorescence, Fluo-8 calcium dye, counter-screen for OX1R antagonist project, primary screen (AID 463079).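 Note: 0% = ATP-challenged DMSO wells and 100% = DMSO wells without ATP.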 To be noted: parental CHO-K1, ATP-induced calcium, Fluo-8 fluorescence; at 5.6 µM; hits give high values. An outline of the steps:
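Material: Parental CHO cells | Reagent: ATP | Compound dosing: Single nominal dose of 5.6 µM per compound | Detection: Intracellular calcium via Fluo-8 no-wash fluorescent dye | Read-out: % inhibition of ATP-induced calcium mobilization | Benchmarks: Low control ATP plus DMSO, high control DMSO only | Replicates: Singlicate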
On the technique in general: Counterscreens check selectivity or assay interference.
For `CCCCn1c(N)c(N(CCOC)C(=O)c2cccc(OCc3ccccc3)c2)c(=O)[nH]c1=O`, the inhibition was -12.8%.
The value for `COc1ccc(-c2noc(C(C)NS(=O)(=O)c3ccc(NC(C)=O)cc3)n2)cc1` (stereo not drawn) was -2.83%; that for `Cc1nc(-c2ccc(F)cc2)c(CC(=O)Nc2cccc(S(=O)(=O)N3CCOCC3)c2)s1` was -17.7%.
The value for `CN(C)c1ccc(/C=C2\NC(=S)N(Cc3ccccc3)C2=O)cc1` was 70.7% (active); that for `CN(C)c1ccc(C=C2C(=O)OC3(CCCC3)OC2=O)cc1` was -4.66%.
Next, `COc1ccc(/C=C/C(=O)Nc2c(C)nn(C)c2C)cc1COc1ccc(Br)cc1`: 13.3%.
Consider `O=C(NC(Cc1ccccc1)C(=O)N1CCCC(C(F)(F)F)C1)c1ccccc1` (stereo not drawn), for which the inhibition was -16.7%.
The value for `COCCCN1C(=O)C(=O)/C(=C(/O)c2ccc(S(=O)(=O)N3CCOCC3)cc2)C1c1ccc(F)cc1` (stereo not drawn) was 14.2%; that for `CN(C)S(=O)(=O)N1CCN(c2ccc([N+](=O)[O-])cc2)CC1` was 29% (active).
`CC1(C)CC[C@]2(C(=O)O)CC[C@]3(C)C(=CCC4[C@@]5(C)CC[C@H](O)C(C)(C)C5[C@H](O)C[C@]43C)[C@@H]2C1` (stereo partly drawn): the inhibition was -9.31%.
As to `CCN1/C(=C\c2ccc3ccccc3[n+]2CC)Sc2cc(C)ccc21`, the inhibition was 79.6% (active).
In the case of `Cc1cc(C(=O)NC2CCCc3c2cnn3-c2cccc(C)c2C)c(C)o1` (stereo not drawn), the inhibition is 2.39%.
The value for `CCOC(=O)C1CCN(Cc2c(C(=O)N3CCOCC3)nc3c(C)cccn23)CC1` was -3.54%; that for `CCCCN1C(=O)C(=O)N(CC(=O)Nc2cccc(C(C)=O)c2)C1=O` was -9.38%; that for `COc1ccccc1Oc1ccc(S(=O)(=O)Nc2cccnc2)cc1` was 36.9% (active).
The value for `CCCCn1c(SCC(=O)N2CCCC2=O)nc2cc(S(N)(=O)=O)ccc21` was -0.51%.
In the case of `c1ccc(-c2cc3c(NCC4COc5ccccc5O4)ncnc3s2)cc1` (stereo not drawn), the inhibition is 2.37%.
The value for `O=C(Nc1ccc(S(=O)(=O)Nc2ncccn2)cc1)C12CC3CC(CC(C3)C1)C2` was -8.7%; that for `COc1cccc(CNc2nc(C(F)(F)F)nc3ccccc23)c1` was -21.9%; that for `Cc1ccc(S(=O)(=O)N2[C@@H](c3cccc(Cl)c3)C(C(=O)O)=CC[C@H]2c2ccc(Cl)c(Cl)c2)cc1` was 36.9% (active).
The value for `O=C(O)c1ccccc1CSc1nc2ccccc2s1` was -0.85%; that for `CCOc1ccc(C(=O)Nc2cccc(-c3ccc4nncn4n3)c2)cc1` was -7.65%; that for `CC1(C)C2CCC1(C)C(OC(=O)CCn1ccnc1)C2` (stereo not drawn) was -13.9%.
The value for `CCOC(=O)C1CCN(CC(=O)Nc2ccc(OC)c(S(=O)(=O)N3CCCCC3)c2)CC1` was -13.3%; that for `COc1cccc(CC(=O)OCC(=O)NCc2ccc3c(c2)OCO3)c1` was -4.2%.
Consider `CS(=O)(=O)N(CC(=O)Nc1ccc(Cl)c(Cl)c1)C1CCCCC1`, for which the inhibition was -5.86%.
Next, `O=C(CNC(=O)c1ccc(Br)o1)NCC1CCCO1` (stereo not drawn): 4.99%; `CCOC(=O)C1CCCN(C(=O)CSc2nnc3nc(C)cc(C)n23)C1` (stereo not drawn): -13.2%.
The value for `COc1ccc(OC)c(C(C)NC(=S)Nc2ccc(S(=O)(=O)Nc3ncccn3)cc2)c1` (stereo not drawn) was 3.7%; that for `COc1cccc(C(=O)OCC(=O)c2[nH]c(C)c(C(C)=O)c2C)c1` was -11.5%; that for `CN(C)S(=O)(=O)c1ccc(Oc2ccc(S(=O)(=O)N(C)C)cc2)cc1` was 53.5% (active).
Next, `CCCCCCCNC(=O)C1(CC2CC(c3cccc(Br)c3)=NO2)CCN(C(=O)c2cc(OCC)c(OCC)c(OCC)c2)CC1` (stereo not drawn): -43.7%.
For the molecule `COc1cc(OC)c2c(-c3cccc(-c4cccc(N)c4)c3)cc(=O)oc2c1`, the inhibition is -15.7%.
The value for `O=C(NNC(=O)c1cnccc1C(F)(F)F)c1ccc(Cl)cc1` was -3%.
The value for `CC1(C)CC(N2CCN(C(c3ccccc3)c3ccccc3)CC2)=CC(=[N+]2CCCCC2)C1` was 29.5% (active); that for `Nc1ncnc2c1ncn2[C@@H]1O[C@H](CNS(=O)(=O)c2ccc(-c3ccno3)s2)[C@@H](O)[C@H]1O` was -2.72%; that for `Cc1ccc(S(=O)(=O)Nc2nc(C)cc(-n3nc(C)cc3C)n2)cc1` was 2.29%.
Next, `COc1cc(/C=C2/SC(=S)N(Cc3ccccc3)C2=O)cc(OC)c1O`: 27.6%; `CCCC(C)NC(=O)C1CCN(C(=O)C2CC(=O)N(c3ccc(C)cc3)C2)CC1` (stereo not drawn): -8.45%.
For the molecule `CC1CCN(c2ccc(-c3ccc(NC(=O)c4ccco4)cc3)nn2)CC1`, the inhibition is 45% (active).
The value for `COc1ccc(-c2csc(NC(=O)COC(=O)c3ccc(Br)o3)n2)cc1` was -1.84%; that for `CC[C@]1(C(=O)OC)[C@H]2C(=O)N(Cc3ccccc3)C(=O)[C@H]2[C@H]2CN=C(SCc3ccc(C#N)cc3)N21` was -26.6%.
Next, `COCCCNC(=O)CN1C(=O)CSc2ccc(S(=O)(=O)N3CCOCC3)cc21`: -10.9%.
Next, `Cc1c(Cl)cccc1NC(=S)N(Cc1ccccc1)Cc1cccnc1`: -0.95%; `Cc1cccc(NC(=O)c2ccc(S(=O)(=O)N(C)c3ccccc3)cc2)n1`: -10.9%.
As to `C/C(=N/NC(=O)CC(=O)N/N=C(\C)c1ccc([N+](=O)[O-])cc1)c1ccc([N+](=O)[O-])cc1`, the inhibition was -3.47%.
Next, `CCc1ccccc1NC(=O)c1ccc2snnc2c1`: -1.87%; `COc1cc(OC)cc(-c2cc3ccc(F)cc3cn2)c1`: -22.7%.
The value for `CC(=O)c1c(C)oc2ccc(NS(=O)(=O)c3ccc(C(=O)O)cc3)cc12` was 7.03%; that for `CC1=C/C(=N\OS(=O)(=O)c2ccccc2)C=CC1=O` was 46% (active).
For the molecule `Cc1cc(C)cc(Oc2nc3c(C)cccn3c(=O)c2/C=C(\C#N)C(=O)NC2CCS(=O)(=O)C2)c1` (stereo not drawn), the inhibition is -10.7%.
The value for `O=C(NCCc1ccc(Cl)cc1Cl)c1cc([N+](=O)[O-])c[nH]c1=O` was 26.2% (active); that for `COc1cc(OC)cc(C(=O)NCC(=O)OCC(=O)NC(C)CCc2ccccc2)c1` (stereo not drawn) was -9.76%; that for `O=C(/C=C/c1ccc2c(c1)OCCO2)c1ccc(O)cc1` was 3.62%.
With `CC1(C)C2CC[C@]3(C)C(CC=C4[C@@H]5C[C@@](C)(CO)CC[C@]5(C(=O)O)CC[C@]43C)[C@@]2(C)CC[C@@H]1O` (stereo partly drawn), the inhibition was -1.46%.
With `NNC(=O)CNC(c1ccccc1)c1cc(Cl)ccc1NC(=O)c1ccccc1` (stereo not drawn), the inhibition is -31.4%.
Next, `Cc1cc(C)cc(OCC(=O)Nc2ccc(S(=O)(=O)Nc3ccccn3)cc2)c1`: 2.04%; `CC(=O)c1c(C)[nH]c(C(=O)COc2ccc3c(C)cc(=O)oc3c2)c1C`: 1.48%.
Next, `Cc1nc2nc(CSc3nc4ccccc4s3)cc(=O)n2[nH]1`: -18.4%.
The value for `O=C(CN1CCN(S(=O)(=O)c2cc(Cl)ccc2Cl)CC1)c1ccc(O)c(O)c1` was -11.1%.
Take `CCOc1cc(N2CCOCC2)c(OCC)cc1NC(=O)C1=NN(c2cccc(C)c2)C(=O)CC1`: the inhibition is -30.7%.
Next, `Cc1cccc(-n2c(Cc3cc(=O)[nH]c(=O)[nH]3)nnc2SCC(=O)Nc2cccc(C(F)(F)F)c2)c1`: -7.28%.
Next, `CC(=O)c1c(C)[nH]c(C(=O)OCC(=O)Nc2c(C)cccc2C)c1C`: -7.2%.
Next, `O=[N+]([O-])/C=C/c1ccc2c(ccn2Cc2ccccc2)c1`: 42% (active).
For `CN1C(=O)c2cccc3c(N)ccc(c23)C1=O`, the inhibition was 49.2% (active).
Next, `COc1cccc(CSc2nc3nc(C)cc(C)n3n2)c1`: 9.68%; `CN(C)S(=O)(=O)N1CCC(Oc2cccc(C(=O)NCCCC3CCCC3)c2)CC1`: 23.8%; `Cc1ccccc1OCC(=O)Nc1ccc(N2CCN(C(=O)C(C)C)CC2)c(Cl)c1`: 29.7% (active).
The value for `CCCCCNC(=O)C1c2ccccc2Oc2ccccc21` was -8.91%; that for `O=C(O)c1ccc2c3c(cccc13)C(=O)N(OS(=O)(=O)c1ccccc1)C2=O` was -10.1%; that for `Cc1ccc(NC(=O)CSc2cccc3cccnc23)c(C)c1` was 0.17%.
The value for `CN(C)CCN(Cc1ccccc1)S(=O)(=O)c1csc(C(N)=O)c1` was -12.9%.
Regarding `CC1(C)CC[C@@]2(C(=O)O)C(C1)C1=CCC3[C@@]4(C)CC[C@H](O)C(C)(C)C4CC[C@@]3(C)[C@]1(C)C[C@H]2O` (stereo partly drawn), the inhibition was 93.2% (active).
The value for `CCNC(=S)N1CCN(CCN=CC2=C(O)CC(C)(C)CC2=O)CC1` was -4.83%; that for `CCOC(=O)N1CCN(C(=O)C2CCN(Cc3ccc(OC)cc3OC)CC2)CC1` was -15.1%.
Next, `CCN(CC)C(=O)N(CC)Cc1ccccc1`: -0.04%.
As for `COc1cc(SC#N)ccc1N=Cc1c(C)[nH]n(-c2ccc(C)cc2)c1=O`, the inhibition is 96.8% (active).
The value for `CCSc1nsc(NC(=O)Nc2ccccc2OC)n1` was -18.1%.
`CCOC(=O)C1=C(C)N(C[C@@H]2CC[C@@H](Cc3ccc(-c4ccccc4)cc3)O2)C(=O)NC1c1ccc([N+](=O)[O-])cc1` (stereo partly drawn): the inhibition was -13.7%.
On to `CCN(CC)c1ccc(/C=N/NC(=O)c2cnccn2)c(O)c1`, for which the inhibition was 43.5% (active).
The value for `O=C1[C@@H](c2ccccc2)[C@@H](c2ccccc2)N1c1cccnc1` was 3.04%; that for `CN(CC(=O)Nc1cccc(F)c1)CC(=O)Nc1cccc([N+](=O)[O-])c1` was -2.05%.
The value for `COc1cc(OC)cc(C(=O)N[C@H](C(=O)OCC(=O)NC(C)c2ccccc2)C(C)C)c1` (stereo partly drawn) was 41.6% (active); that for `O=C(CSc1ncn[nH]1)Nc1nsc(-c2ccccc2)n1` was 0.25%; that for `CC1(NC(=O)CCS(=O)(=O)c2ccc(Cl)cc2)CCS(=O)(=O)C1` (stereo not drawn) was -11.8%.
The value for `CC(C)c1cc(C(N)=O)c(NC(=O)c2cccc(COc3ccc(Br)cc3)c2)s1` was -12.5%; that for `CN(C)S(=O)(=O)c1ccc(NC(=O)N2CCOCC2)cc1` was -16.7%.
On to `COc1ccccc1C(=O)C(O)c1ccccc1OC` (stereo not drawn), for which the inhibition is -2.08%.
Next, `CC(NC(=O)C1CCCN(S(=O)(=O)c2ccc(-n3cnnn3)cc2)C1)c1ccc(F)cc1` (stereo not drawn): -12.5%.
The value for `CCN(CC)S(=O)(=O)c1ccc(N(C)Cc2ccc(C(F)(F)F)cc2)nc1` was 43.6% (active); that for `Cc1ccc(NC(=O)c2ccc(Cl)nc2)cc1S(=O)(=O)N1CCOCC1` was -8.73%.
Next, `Cc1ccc(NC(=O)c2sccc2C)cc1[N+](=O)[O-]`: -13%.
On to `CC(C)CNC(=O)C(=O)Nc1ccc(N(C)C)cc1`, for which the inhibition was -6.25%.
The value for `COc1ccc(S(=O)(=O)Nc2ccc3oc(C)c(C(C)=O)c3c2)cc1` was 40.8% (active).
For the molecule `Cc1c(NC(=O)CSc2nnc(-c3cccnc3)n2N)c(=O)n(-c2ccccc2)n1C`, the inhibition was -5.93%.
The value for `CC(=O)N1CCCc2cc(S(=O)(=O)N3CCCC(C(=O)NCc4ccc(Cl)cc4)C3)ccc21` (stereo not drawn) was -11.9%; that for `C/C(=N\NC(=O)Cc1ccccc1[N+](=O)[O-])c1cccnc1` was -2.78%.
As for `CC(OC(=O)/C=C/c1ccccc1)C(=O)Nc1ccc(C(N)=O)cc1` (stereo not drawn), the inhibition was -8.76%.
